Consider five compounds from ChEMBL document CHEMBL1133118 (J Med Chem, 2000).

Experiment [1] concerns the target T1, Adenosine receptor A3 (Homo sapiens, UniProt P0DMS8).
T1 sequence (P0DMS8 whole entry): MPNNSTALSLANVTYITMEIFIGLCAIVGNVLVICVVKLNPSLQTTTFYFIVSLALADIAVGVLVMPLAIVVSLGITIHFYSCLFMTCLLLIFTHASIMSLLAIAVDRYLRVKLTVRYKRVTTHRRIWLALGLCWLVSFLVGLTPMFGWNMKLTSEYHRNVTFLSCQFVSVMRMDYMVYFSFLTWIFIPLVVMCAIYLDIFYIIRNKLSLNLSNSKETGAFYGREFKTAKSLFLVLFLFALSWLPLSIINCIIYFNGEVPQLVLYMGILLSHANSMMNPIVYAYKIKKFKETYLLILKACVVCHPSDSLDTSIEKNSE
Description: Displacement of [3H]MRE3008-F20 from human adenosine A3 receptor expressed in CHO cells; range 285-385. Format: cell-based. On the technique in general: Displacement assays read how much labelled ligand stays bound in the presence of the test substance.

In experiment [2] the target is Adenosine receptors; A1 & A3 (Homo sapiens) (UniProt P30542+P0DMS8). Description: Ratio of binding affinity of human A1 receptor to that of human A3 receptor. Format: protein assay. In a few lines: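 Ki ratio from displacement in CHO membranes, 6–8 concentrations, n=3-6, filtration counting. A1: 1 nM [3H]DPCPX, 50 μg protein, 120 min at 25 °C, nonspecific with 10 μM CHA. A3: 1 nM [3H]MRE3008-F20, 50 μg protein, Tris/10 mM MgCl2 pH 7.4, 120 min at 4 °C, nonspecific with 1 μM MRE3008-F20.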

For experiment [3], the target named is T2, Adenosine receptor A2b (Homo sapiens, UniProt P29275).
T2 sequence (P29275 whole entry): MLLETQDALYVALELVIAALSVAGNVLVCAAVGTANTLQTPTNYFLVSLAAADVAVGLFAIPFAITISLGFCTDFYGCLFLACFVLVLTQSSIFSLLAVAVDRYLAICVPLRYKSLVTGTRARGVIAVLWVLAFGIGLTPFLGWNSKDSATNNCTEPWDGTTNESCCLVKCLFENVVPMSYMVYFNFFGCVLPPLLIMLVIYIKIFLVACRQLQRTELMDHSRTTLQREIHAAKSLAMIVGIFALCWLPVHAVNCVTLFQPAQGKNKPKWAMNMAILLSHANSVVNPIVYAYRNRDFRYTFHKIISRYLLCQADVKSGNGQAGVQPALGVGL
The experiment is described as follows: Displacement of [3H]DPCPX from Adenosine A2b receptor expressed in […]; range 56-75. Type of experiment: cell-based.

The target of experiment [4] is T3, Adenosine receptor A2a (Homo sapiens, UniProt P29274). Description: Displacement of [3H]-SCH- 58261 from human adenosine A2A receptor expressed in CHO cells; range 1.70-2.10. Type of experiment: cell-based. In a few lines:
(§1)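 Membranes from CHO cells stably expressing human A2A receptor, grown in DMEM/F12 without nucleosides, resuspended in 50 mM Tris HCl, 10 mM MgCl2, pH 7.4; 50 μg protein/assay. Competition with [3H]SCH 58261 at 6–8 or more compound concentrations, 60 min at 25 °C; nonspecific binding with 50 μM NECA. Filtration on GF/B filters, scintillation counting; n=3-6.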

Experiment [5] has as its target T4, Adenosine receptor A3 (Homo sapiens) (UniProt P0DMS8).
T4 sequence (whole entry): T1 sequence (P0DMS8 whole entry)
Description: Percentage of blockade by 1 uM of the inhibition by 100 nM IB-MECA-inhibited cAMP accumulation in CHO cells expressing human adenosine A3 receptor. Type of experiment: functional, cell-based. The method, boiled down:
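CHO cells stably expressing human A3 receptor; membranes in 50 mM Tris HCl, 10 mM MgCl2, 1 mM EDTA pH 7.4 with 5 μM GTP, 0.5 mM […] and 2.0 IU/mL adenosine deaminase. Preincubated 10 min at 37 °C, then IB-MECA (100 nM) and/or antagonist with 1 mM ATP and 10 μM forskolin for 10 min. Boiled 2 min. cAMP read by [3H]cAMP competition with adrenal binding protein.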
On the technique in general: Cyclic AMP is a second messenger, typically raised through Gs and lowered through Gi signalling.

The target in experiment [6] is Adenosine receptors; A2b & A3 (Homo sapiens) (UniProt P29275+P0DMS8). The experiment is described as follows: Ratio of binding affinity of human A2B receptor to that of human A3 receptor. Type of experiment: protein assay. In a few lines: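 Ki ratio, n=3-6, 6–8 concentrations. A2B in HEK-293 membranes (20 μg): 40 nM [3H]DPCPX, 50 mM Tris HCl, 10 mM MgCl2, 1 mM EDTA, 0.1 mM benzamidine pH 7.4, 2 IU/mL adenosine deaminase, 60 min at 25 °C, nonspecific with 100 μM NECA. A3 in CHO membranes (50 μg): 1 nM [3H]MRE3008-F20, 120 min at 4 °C.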

In experiment [7] the target is T2, Adenosine receptor A2b. Description: Displacement of [3H]-DPCPX from Adenosine A2b receptor expressed in […]; range 719-895. Format: cell-based.
Experiment [8] deals with T3, Adenosine receptor A2a. The experiment is described as follows: Displacement of [3H]-SCH- 58261 from human adenosine A2A receptor expressed in CHO cells; range 880-1160. Type of experiment: cell-based. In a few lines: as §1
In experiment [9] the target is T1, Adenosine receptor A3. Description: Displacement of [3H]MRE3008-F20 from human adenosine A3 receptor expressed in CHO cells; range 33-48. Type of experiment: cell-based.
Experiment [10] deals with T3, Adenosine receptor A2a. The experiment is described as follows: Displacement of [3H]-SCH- 58261 from human adenosine A2A receptor expressed in CHO cells; range 1770-2327. Type of experiment: cell-based.
The target in experiment [11] is T1, Adenosine receptor A3. Description: Displacement of [3H]MRE3008-F20 from human adenosine A3 receptor expressed in CHO cells; range 17-36. Format: cell-based.
The target in experiment [12] is T5, Adenosine receptor A1 (Homo sapiens, UniProt P30542).
T5 sequence (P30542 whole entry): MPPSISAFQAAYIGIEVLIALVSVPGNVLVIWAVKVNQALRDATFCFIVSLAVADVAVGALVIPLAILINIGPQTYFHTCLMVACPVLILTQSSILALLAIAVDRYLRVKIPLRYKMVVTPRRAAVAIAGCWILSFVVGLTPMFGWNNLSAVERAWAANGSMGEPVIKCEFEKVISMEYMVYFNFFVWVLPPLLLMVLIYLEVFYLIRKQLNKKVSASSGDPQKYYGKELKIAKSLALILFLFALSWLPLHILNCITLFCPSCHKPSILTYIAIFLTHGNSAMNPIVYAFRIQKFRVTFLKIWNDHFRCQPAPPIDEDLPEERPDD
Description: Displacement of [3H]DPCPX from human adenosine A1 receptor expressed in CHO cells; range 191-339. Format: cell-based.

The target in experiment [13] is T2, Adenosine receptor A2b. Description: Displacement of [3H]DPCPX from Adenosine A2b receptor expressed in CHO cells. Format: cell-based.
The target in experiment [14] is T3, Adenosine receptor A2a. Description: Displacement of [3H]-SCH- 58261 from human adenosine A2A receptor expressed in CHO cells; range 730-1100. Format: cell-based.
Experiment [15] has as its target T1, Adenosine receptor A3. The experiment is described as follows: Displacement of [3H]MRE3008-F20 from human adenosine A3 receptor expressed in CHO cells; range 3228-3614. Format: cell-based.
Experiment [16] deals with T5, Adenosine receptor A1. The experiment is described as follows: Displacement of [3H]DPCPX from human adenosine A1 receptor expressed in CHO cells; range 267-453. Type of experiment: cell-based.
The target in experiment [17] is T2, Adenosine receptor A2b. The experiment is described as follows: Displacement of [3H]DPCPX from Adenosine A2b receptor expressed in HEK-293 cells; range 3828-4817.
The target in experiment [18] is T3, Adenosine receptor A2a. The experiment is described as follows: Displacement of [3H]-SCH- 58261 from human adenosine A2A receptor expressed in CHO cells; range 2826-3761. Format: cell-based.
The target of experiment [19] is T5, Adenosine receptor A1. The experiment is described as follows: Tested for inhibitory activity against human adenosine A1 receptor by displacement of [3H]DPCPX expressed in CHO cells; value ranges from 2362-2575. Type of experiment: cell-based.
In experiment [20] the target is T1, Adenosine receptor A3. Description: biochemical.

T3 sequence (P29274 whole entry): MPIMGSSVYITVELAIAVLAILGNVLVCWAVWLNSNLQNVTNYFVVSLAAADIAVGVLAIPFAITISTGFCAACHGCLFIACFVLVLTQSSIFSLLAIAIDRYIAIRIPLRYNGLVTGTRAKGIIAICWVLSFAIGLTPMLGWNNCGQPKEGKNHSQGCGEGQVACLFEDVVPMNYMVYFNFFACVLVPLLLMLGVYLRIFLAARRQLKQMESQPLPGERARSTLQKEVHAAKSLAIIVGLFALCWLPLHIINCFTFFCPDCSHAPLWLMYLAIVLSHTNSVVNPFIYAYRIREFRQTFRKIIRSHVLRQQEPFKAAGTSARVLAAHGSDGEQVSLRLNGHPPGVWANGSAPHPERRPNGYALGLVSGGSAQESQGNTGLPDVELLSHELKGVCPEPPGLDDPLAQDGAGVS

For orientation: Ki means a dissociation constant, usually derived from enzyme kinetics or from competition with a known ligand. As usually defined, the inhibition is the change of the read-out against control, counted positive when it falls. As for `CCn1cc2c(nc(N)n3nc(-c4ccco4)nc23)n1`, the Ki on Adenosine receptor A3 [1] came out at 331 nM; on Adenosine receptor A2b [3], 65 nM; on Adenosine receptor A2a [4], 1.95 nM. For the same compound, the Ratio in [2] was found to be 0.015; in [6], 0.19. The same compound came in with an inhibition in experiment [5] of 25%.

As to `COc1ccc(NC(=O)Nc2nc3nn(CCCc4ccccc4)cc3c3nc(-c4ccco4)nn23)cc1`, the inhibition constant Ki on Adenosine receptor A2b [7] was 802 nM; at Adenosine receptor A2a [8], 1010 nM; on Adenosine receptor A3 [9], 40 nM. For the same compound, the Ratio is 6.27 in experiment [2] and 20 in [6]. In [5], this compound registered an inhibition of 49%.

As for `COc1ccc(NC(=O)Nc2nc3nn(CCc4cc(Br)c(Br)cc4Br)cc3c3nc(-c4ccco4)nn23)cc1`, the inhibition constant Ki on Adenosine receptor A2a [10] was 2030 nM; on Adenosine receptor A3 [11], 25 nM; on Adenosine receptor A1 [12] it was 255 nM; at Adenosine receptor A2b [13] it was > 10000 nM. Moreover, the Ratio was 10.2 in experiment [2] and > 400 in experiment [6]. In experiment [5], this compound registered an inhibition of 50%.

Turning to `Nc1nc2nn(CCc3cccc4ccccc34)cc2c2nc(-c3ccco3)nn12`, the Ki at Adenosine receptor A2a [14] turned out to be 896 nM; at Adenosine receptor A3 [15], 3420 nM; at Adenosine receptor A1 [16], 348 nM; at Adenosine receptor A2b [17], 4290 nM. Also, the Ratio in experiment [2] turned out to be 0.1; in experiment [6], 1.26. The same compound gave an inhibition in experiment [5] of 4%.

On to `COc1ccc(NC(=O)Nc2nc3nn(CCc4cccc5ccccc45)cc3c3nc(-c4ccco4)nn23)cc1`, for which the Ki on Adenosine receptor A2a [18] was 3260 nM; at Adenosine receptor A1 [19] it was 2470 nM; on Adenosine receptor A3 [20] it was 16 nM; on Adenosine receptor A2b [13], > 10000 nM. Also, the Ratio was 154 in experiment [2] and > 625 in [6]. Further, in [5], the inhibition was determined as 52%.
